The source made the active and inactive calls. The rule behind the calls is not given here.
Tests used:
MDA-MB-231 [1] = assay: Cytotoxicity against human MDA-MB-231 cells after 48 hrs by MTT assay; assay type: functional, cell-based; conditions: MDA-MB-231, 48 h
Summary of the method: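 MDA-MB-231 cells exposed to a range of compound concentrations for 48 h, then viability read by MTT. IC50 (50% cell death) obtained by non-linear regression to a sigmoidal dose-response function; mean ± SD of three independent experiments.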

MDA-MB-231 [2] = assay: Induction of cell cycle arrest in human MDA-MB-231 cells assessed as reduction in accumulation at G1 phase at 15 uM after 48 hrs by propidium iodide staining based flow cytometry; assay type: functional
Summary of the method: (§1)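 After 48 h of compound exposure, MDA-MB-231 cells were fixed, stained with propidium iodide and analysed by flow cytometry, with at least 3000 cells per population. Phase fractions (<G1, G1, S, G2/M, >G2) were compared with DMSO vehicle controls. Values are mean ± SD of 4 independent cell samples.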

MDA-MB-231 [3] = assay: Induction of cell cycle arrest in human MDA-MB-231 cells assessed as accumulation at G2/M phase at 15 uM after 48 hrs by propidium iodide staining based flow cytometry; assay type: functional; summary of the method: as §1
MDA-MB-231 [4] = assay: Induction of cell cycle arrest in human MDA-MB-231 cells assessed as >G2 DNA content at 15 uM after 48 hrs by propidium iodide staining based flow cytometry; assay type: functional; summary of the method: as §1
MDA-MB-231 [5] = assay: Induction of cell cycle arrest in human MDA-MB-231 cells assessed as reduction in accumulation at S phase at 15 uM after 48 hrs by propidium iodide staining based flow cytometry; assay type: functional; summary of the method: as §1
MDA-MB-231 [6] = assay: Induction of cell cycle arrest in human MDA-MB-231 cells assessed as < G1 DNA content at 15 uM after 48 hrs by propidium iodide staining based flow cytometry; assay type: functional; summary of the method: as §1
MDA-MB-231 [7] = assay: Induction of cell cycle arrest in human MDA-MB-231 cells assessed as accumulation at S phase at 8 uM after 48 hrs by propidium iodide staining based flow cytometry; assay type: functional; summary of the method: as §1
MDA-MB-231 [8] = assay: Induction of cell cycle arrest in human MDA-MB-231 cells assessed as accumulation at G1 phase at 8 uM after 48 hrs by propidium iodide staining based flow cytometry; assay type: functional; summary of the method: as §1
MDA-MB-231 [9] = assay: Induction of cell cycle arrest in human MDA-MB-231 cells assessed as >G2 DNA content at 8 uM after 48 hrs by propidium iodide staining based flow cytometry; assay type: functional; summary of the method: as §1
MDA-MB-231 [10] = assay: Induction of cell cycle arrest in human MDA-MB-231 cells assessed as accumulation at G2/M phase at 8 uM after 48 hrs by propidium iodide staining based flow cytometry; assay type: functional; summary of the method: as §1
MDA-MB-231 [11] = assay: Induction of cell cycle arrest in human MDA-MB-231 cells assessed as < G1 DNA content at 8 uM after 48 hrs by propidium iodide staining based flow cytometry; assay type: functional; summary of the method: as §1

Structure (SMILES) | IC50 (MDA-MB-231 [1]) | Activity (MDA-MB-231 [2]) | Activity (MDA-MB-231 [3]) | Activity (MDA-MB-231 [4]) | Activity (MDA-MB-231 [5]) | Activity (MDA-MB-231 [6]) | Activity (MDA-MB-231 [7]) | Activity (MDA-MB-231 [8]) | Activity (MDA-MB-231 [9]) | Activity (MDA-MB-231 [10]) | Activity (MDA-MB-231 [11])
Clc1nc(Cl)c2sccc2n1 | 9 µM | Active | >70% | inactive | Active | inactive |  |  |  |  | 
Clc1nc(Cl)c2scc(Br)c2n1 | 5.9 µM |  |  |  |  |  | inactive | inactive | inactive | inactive | inactive
